Assay [1] addresses fluorescein-labeled WIL-FL* T46L/F49Y LC dimer (Homo sapiens, UniProt P01721, K101C/T66L). Briefly: protease-coupled fluorescence polarization. In kind it is biochemical. The conditions noted are these: for increased potency compared to stabilizer 1 in the PCFP assays (up to): highest ratio across the two PCFP assays (WIL-FL* and WIL-FL* T46L/F49Y).
Assay [2] has as its target T1, fluorescein-labeled WIL-FL LC dimer (WIL-FL*) (Homo sapiens, UniProt P01721, K101C). Briefly: protease-coupled fluorescence polarization. In kind it is biochemical.
The next assay concerns FL LC dimers. The conditions noted are these: cited from earlier work.
Assay [3] addresses T1, fluorescein-labeled WIL-FL LC dimer (WIL-FL*). The conditions noted are these: previous study; cited from earlier work.
Assay [4] concerns unlabeled WIL-FL LC dimer. The experiment in a line: proteinase K sensitivity assay, single dose. In kind it is biochemical, human. The conditions noted are these: 10 μM stabilizer. In outline: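 Unlabelled WIL-FL LC dimer (2.5 μM) was treated with test compound (10 μM) and proteinase K (50 nM) for 2 h at 37 °C. Remaining intact dimer was quantified by size-exclusion chromatography. Fold protection is the fraction of dimer remaining with compound, corrected for residual dimer in the vehicle (1% DMSO) control. Mean of ≥3 independent replicates ± 1 SD.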

We go through seven compounds from publication PMC8857066 (Bioorganic & medicinal chemistry letters, 2022).

Each structure is given as a SMILES string.

Sequence of fluorescein-labeled WIL-FL* T46L/F49Y LC dimer (P01721 20-117 T66L/K101C): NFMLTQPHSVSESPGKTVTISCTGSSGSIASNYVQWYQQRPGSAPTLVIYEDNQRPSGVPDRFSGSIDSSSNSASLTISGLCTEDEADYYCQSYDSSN
T1 sequence (P01721 20-117 K101C): as the sequence (P01721 20-117 T66L/K101C) above, with L47T counted along it

Consider `CCN(CC)c1ccc2c(C)c(CCNC(=O)NCc3cccc(-c4c[nH]cn4)c3)c(=O)oc2c1` [Compound 21], for which the “increased potency compared to stabilizer 1 in the PCFP assays (up to)” value in assay [1] is reported as “up to 56 fold”.

On to `CCN(CC)c1ccc2c(C)c(CCNC(=O)CCc3ccccc3)c(=O)oc2c1` [Compound 16], for which the “maximal fluorescence polarization compared to compound 1” value in assay [2] (PCFP dose-response (Figure S3)) is on record as “lower”.

Regarding `O=C(O)c1cc(/N=N/c2ccc(S(=O)(=O)Nc3ccccn3)cc2)ccc1O` [sulfasalazine], the “stabilization of FL LC dimers” value in the assay on FL LC dimers is listed as “do not stabilize FL LC dimers”.

As for `CCN(CC)c1ccc2c(C)c(CCOC(=O)NCc3ccccc3)c(=O)oc2c1` [2-(7-(diethylamino)-4-methyl-2-oxo-2H-chromen-3-yl)ethyl benzylcarbamate], the “improved potency compared to 1 in the PCFP assays” value in assay [3] is given as “more than ten-fold”.

Take `CCN(CC)c1ccc2c(C)c(CCC(=O)NCCc3cccnc3)c(=O)oc2c1` [Compound 11]: in assay [1] (ratio of EC50 values), the “potency increase for WIL-FL* T46L/F49Y compared to stabilizer 1” value was “two-fold”. For the same compound, the “potency increase for WIL-FL* compared to stabilizer 1” value in assay [2] (ratio of EC50 values) stood at 2.6 fold. Also, the “increase in fold protection for unlabeled WIL-FL compared to stabilizer 1” value in assay [4] was determined as 0.33.

In the case of `CCN(CC)c1ccc2c(C)c(CCNC(=O)NCc3ccc4ccccc4c3)c(=O)oc2c1` [Compound 23], the “increased potency compared to stabilizer 1 in the PCFP assays (up to)” value in assay [1] is reported as no more than 150 fold.

Take `CN(C)c1ccc2nc3ccc(=[N+](C)C)cc-3sc2c1` [methylene blue]: the “stabilization of FL LC dimers” value in the assay on FL LC dimers is given as “do not stabilize FL LC dimers”.
